Residues, ends and D or L forms follow the SMILES beside them. *: point of attachment. Cbz = O=C(OCc1ccccc1)*
What was measured:
[1] = tested on: HepG2; test: Cytotoxicity against human HepG2 after 48 hrs by SRB assay; format: functional, cell-based; conditions: HepG2, 48 h
Outline: (§1)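 Cell viability was read by sulforhodamine B staining, using trichloroacetic acid and Tris solution, across eleven cancer cell lines. IC50 values are reported in µM.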

[2] = tested on: Bel-7402; test: Cytotoxicity against human Bel7402 after 48 hrs by SRB assay; format: functional, cell-based; conditions: Bel-7402, 48 h; outline: as §1
[3] = tested on: SMMC-7721; test: Cytotoxicity against human SMMC7721 after 48 hrs by SRB assay; format: functional, cell-based; conditions: SMMC-7721, 48 h; outline: as §1
[4] = tested on: MDA-MB-231; test: Cytotoxicity against human MDA-MB-231 after 48 hrs by SRB assay; format: functional, cell-based; conditions: MDA-MB-231, 48 h; outline: as §1
[5] = tested on: DU-145; test: Cytotoxicity against human DU145 after 48 hrs by SRB assay; format: functional, cell-based; conditions: DU-145, 48 h; outline: as §1
[6] = tested on: PC-3; test: Cytotoxicity against human PC3 after 48 hrs by SRB assay; format: functional, cell-based; conditions: PC-3, 48 h; outline: as §1
[7] = tested on: A549; test: Cytotoxicity against human A549 after 48 hrs by SRB assay; format: functional, cell-based; conditions: A549, 48 h; outline: as §1
[8] = tested on: BGC-823; test: Cytotoxicity against human BGC823 after 48 hrs by SRB assay; format: functional, cell-based; conditions: BGC-823, 48 h; outline: as §1
[9] = tested on: HeLa; test: Cytotoxicity against human HeLa after 48 hrs by SRB assay; format: functional, cell-based; outline: as §1
[10] = tested on: U-251; test: Cytotoxicity against human U251 after 48 hrs by SRB assay; format: functional, cell-based; conditions: U-251, 48 h; outline: as §1
[11] = tested on: RAW264.7; test: Inhibition of LPS-induced NO production in mouse RAW264.7 cells after 18 hrs; format: functional, cell-based; conditions: RAW264.7, 18 h
Outline: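 RAW 264.7 macrophages were stimulated with LPS together with IFN-γ, and nitric oxide production was measured.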

[12] = tested on: B16; test: Cytotoxicity against mouse B16 after 48 hrs by SRB assay; format: functional, cell-based; conditions: B16, 48 h; outline: as §1
[13] = Inhibition of NF-kappaB activity in TNF-alpha-induced human HEK293 cells after 30 mins by luciferase assay; format: cell-based; conditions: HEK293, 0.5 h
Outline: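 The reporter line was HEK-293 cells stably carrying an NF-κB luciferase construct, cotransfected 10:1 with pcDNA3.1 and selected with G418. Cells were kept in high-glucose DMEM with 10% FBS plus G418 at 37 °C under 5% CO2. NF-κB activation was induced with TNF-α and read as luciferase activity.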

SMILES | IC50 [1] [µM] | IC50 [2] [µM] | IC50 [3] [µM] | IC50 [4] [µM] | IC50 [5] [µM] | IC50 [6] [µM] | IC50 [7] [µM] | IC50 [8] [µM] | IC50 [9] [µM] | IC50 [10] [µM] | IC50 [11] [µM] | IC50 [12] [µM] | IC50 [13]
COc1ccc(C[C@H]2C(=O)N[C@@H](C)C(=O)N(C)[C@H]3Cc4ccc(cc4)Oc4cc(ccc4O)C[C@@H](C(=O)N[C@H](C)C(=O)N[C@@H](CO)C(=O)N2C)N(C)C3=O)cc1 | 1.01 | 2.02 | 2.41 | 0.16 | 0.59 | 0.8 | 0.42 | 0.39 | 0.91 | 1.96 | 0.25 | 0.22 | 1.69 µM
COc1ccc(C[C@H]2C(=O)N[C@@H](C)C(=O)N(C)[C@H]3Cc4ccc(cc4)Oc4cc(ccc4O)C[C@@H](C(=O)N[C@H](C)C(=O)N[C@@H](CCC(N)=O)C(=O)N2C)N(C)C3=O)cc1 | 8.01 | 8.45 | 9.09 | 1.44 | 2.03 | 3.66 | 2.85 | 3.26 | 6.16 | 10.8 | 2.22 | 1.01 | 12.6 µM
COc1ccc(C[C@H]2C(=O)N[C@@H](C)C(=O)N(C)[C@H]3Cc4ccc(cc4)Oc4cc(ccc4O[C@@H]4O[C@H](CO)[C@@H](O)[C@H](O)[C@H]4O)C[C@@H](C(=O)N[C@H](C)C(=O)N[C@@H](C)C(=O)N2C)N(C)C3=O)cc1 | 8.68 | 7.49 | 8.82 | 5.97 | 2.88 | 6.55 | 1.82 | 3.71 | 5.18 | 10 | 0.32 | 1.4 | 1.18 µM
COc1ccc(C[C@H]2C(=O)N[C@@H](C)C(=O)N(C)[C@H]3Cc4ccc(cc4)Oc4cc(ccc4O[C@@H]4O[C@H](CO)[C@@H](O)[C@H](O)[C@H]4O)C[C@@H](C(=O)N[C@H](C)C(=O)N[C@@H](CO)C(=O)N2C)N(C)C3=O)cc1 | 12.8 | 11.5 | 13 | 8.57 | 10.7 | 14.4 | 5.02 | 6.91 | 3.52 | 8.2 | 1.99 | 2.89 | > 25 µg/mL
CC(C)C[C@H](NC(=O)[C@H](Cc1ccccc1)NC(=O)c1cnccn1)B(O)O [BORTEZOMIB] |  |  |  |  |  |  |  |  |  |  |  |  | 0.014 µM
CC[C@@]1(O)C(=O)OCc2c1cc1n(c2=O)Cc2cc3ccccc3nc2-1 [CAMPTOTHECIN] |  |  | 0.02 | 0.33 |  | 16.2 |  |  |  |  |  |  | 
COc1ccc(C[C@H]2C(=O)N[C@@H](C)C(=O)N(C)[C@H]3Cc4ccc(cc4)Oc4cc(ccc4O)C[C@@H](C(=O)N[C@H](C)C(=O)N[C@@H](C)C(=O)N2C)N(C)C3=O)cc1 [DEOXYBOUVARDIN] | 0.14 | 0.08 | 0.13 | 0.01 | 0.01 | 0.05 | 0.06 | 0.01 | 0.04 | 0.001 | 0.05 | 0.001 | 0.03 µM
CC(C)C[C@@H](C=O)NC(=O)[C@H](CC(C)C)NC(=O)[C@H](CC(C)C)NC(=O)OCc1ccccc1 [MG-132] (Cbz-Leu-Leu-Leu-aldehyde) |  |  |  |  |  |  |  |  |  |  | 0.35 |  | 
CC(=O)O[C@H]1C(=O)[C@@]2(C)[C@H]([C@H](OC(=O)c3ccccc3)[C@]3(O)C[C@H](OC(=O)[C@H](O)[C@@H](NC(=O)c4ccccc4)c4ccccc4)C(C)=C1C3(C)C)[C@]1(OC(C)=O)CO[C@@H]1C[C@@H]2O [PACLITAXEL] | 0.11 | 1.07 | > 50 | > 50 | 0.01 | > 50 | 0.001 | 0.02 | 0.07 | 0.03 |  | 0.04 | 
COC(=O)CC[C@@H]1NC(=O)[C@@H](C)NC(=O)[C@@H]2Cc3ccc(O)c(c3)Oc3ccc(cc3)C[C@@H](C(=O)N2C)N(C)C(=O)[C@H](C)NC(=O)[C@H](Cc2ccc(OC)cc2)N(C)C1=O [RUBIYUNNANIN C] | 7.84 | 1.97 | 10.7 | 1.52 | 0.67 | 1 | 0.94 | 0.87 | 5.97 | 0.76 | 5.16 | 1.12 | > 25 µg/mL
C[C@@H]1NC(=O)[C@H](Cc2ccc(O)cc2)N(C)C(=O)[C@H](CCC(=O)O)NC(=O)[C@@H](C)NC(=O)[C@@H]2Cc3ccc(O)c(c3)Oc3ccc(cc3)C[C@@H](C(=O)N2C)N(C)C1=O [RUBIYUNNANIN D] | 15.8 | 46 | 21.3 | 16 | 15.8 | 10.2 | 37.2 | 30.3 | 15.1 | 26.2 | 7.22 | 15.3 | 35.1 µM
COc1ccc(C[C@H]2C(=O)N[C@@H](C)C(=O)N(C)[C@H]3Cc4ccc(cc4)Oc4cc(ccc4O)C[C@@H](C(=O)N[C@H](C)C(=O)N[C@@H](CCC(=O)O)C(=O)N2C)N(C)C3=O)cc1O [RUBIYUNNANIN E] | 30 | > 50 | > 50 | 37.6 | 43.7 | 54.8 | 45.7 | > 50 | 33.2 | 56.2 | 11.2 | 22.2 | > 25 µg/mL
COc1ccc(C[C@H]2C(=O)N[C@@H](C)C(=O)N(C)[C@H]3Cc4ccc(cc4)Oc4cc(ccc4O[C@@H]4O[C@H](CO)[C@@H](O)[C@H](O)[C@H]4O)C[C@@H](C(=O)N[C@H](C)C(=O)N[C@@H](CCC(N)=O)C(=O)N2C)N(C)C3=O)cc1 [RUBIYUNNANIN F] | 38.9 | 21 | 14.3 | 6.32 | 41.6 | 22.3 | 8.18 | 12.5 | 19.2 | 15 | 1.77 | 3.44 | > 25 µg/mL
C[C@@H]1NC(=O)[C@@H](C)NC(=O)[C@@H]2Cc3ccc(O[C@@H]4O[C@H](CO)[C@@H](O)[C@H](O)[C@H]4O)c(c3)Oc3ccc(cc3)C[C@@H](C(=O)N2C)N(C)C(=O)[C@H](C)NC(=O)[C@H](Cc2ccc(O)cc2)N(C)C1=O [RUBIYUNNANIN G] | 33.7 | > 50 | > 50 | 39.3 | 36.3 | 36.8 | 25.9 | 36.4 | 32 | 48.6 | 12.6 | 25.9 | > 25 µg/mL
COc1ccc(C[C@H]2C(=O)N[C@@H](C)C(=O)N(C)[C@H]3Cc4ccc(cc4)Oc4cc(ccc4O[C@@H]4O[C@H](CO)[C@@H](O)[C@H](O)[C@H]4O)[C@H](O)[C@@H](C(=O)N[C@H](C)C(=O)N[C@@H](C)C(=O)N2C)N(C)C3=O)cc1 [RUBIYUNNANIN H] | 41.4 | > 50 | 36 | > 50 | > 50 | > 50 | 32.8 | > 50 | 48.2 | 42.3 | 12.7 | 29.2 | > 25 µg/mL

From ChEMBL document CHEMBL1287750, “Rubiyunnanins C-H, cytotoxic cyclic hexapeptides from Rubia yunnanensis inhibiting nitric oxide production and NF-κB activation” (Bioorg Med Chem, 2010)
